# Assay outcomes as filed in PubChem.
# Sampled rows, rich in hits. Any-hit rate of the full collection: about 2.3%.
# TRPC4 agonist: TRPC4 (mouse) channel activation | 310,000 tested, 0.49% active | AID 2237 | HEK293 TRPC4beta/mu-opioid, Fluo4 calcium fluorescence; active compounds read high | B-score at 10 µM | Q9QUQ5;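 active = B-score above 5 SD of library B-scores, and initial fluorescence ratio not above library mean plus 5 SD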;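 note: positive B-score marks a calcium rise read as TRPC4 activation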
# Target sequence (Q9QUQ5 whole entry, looked up): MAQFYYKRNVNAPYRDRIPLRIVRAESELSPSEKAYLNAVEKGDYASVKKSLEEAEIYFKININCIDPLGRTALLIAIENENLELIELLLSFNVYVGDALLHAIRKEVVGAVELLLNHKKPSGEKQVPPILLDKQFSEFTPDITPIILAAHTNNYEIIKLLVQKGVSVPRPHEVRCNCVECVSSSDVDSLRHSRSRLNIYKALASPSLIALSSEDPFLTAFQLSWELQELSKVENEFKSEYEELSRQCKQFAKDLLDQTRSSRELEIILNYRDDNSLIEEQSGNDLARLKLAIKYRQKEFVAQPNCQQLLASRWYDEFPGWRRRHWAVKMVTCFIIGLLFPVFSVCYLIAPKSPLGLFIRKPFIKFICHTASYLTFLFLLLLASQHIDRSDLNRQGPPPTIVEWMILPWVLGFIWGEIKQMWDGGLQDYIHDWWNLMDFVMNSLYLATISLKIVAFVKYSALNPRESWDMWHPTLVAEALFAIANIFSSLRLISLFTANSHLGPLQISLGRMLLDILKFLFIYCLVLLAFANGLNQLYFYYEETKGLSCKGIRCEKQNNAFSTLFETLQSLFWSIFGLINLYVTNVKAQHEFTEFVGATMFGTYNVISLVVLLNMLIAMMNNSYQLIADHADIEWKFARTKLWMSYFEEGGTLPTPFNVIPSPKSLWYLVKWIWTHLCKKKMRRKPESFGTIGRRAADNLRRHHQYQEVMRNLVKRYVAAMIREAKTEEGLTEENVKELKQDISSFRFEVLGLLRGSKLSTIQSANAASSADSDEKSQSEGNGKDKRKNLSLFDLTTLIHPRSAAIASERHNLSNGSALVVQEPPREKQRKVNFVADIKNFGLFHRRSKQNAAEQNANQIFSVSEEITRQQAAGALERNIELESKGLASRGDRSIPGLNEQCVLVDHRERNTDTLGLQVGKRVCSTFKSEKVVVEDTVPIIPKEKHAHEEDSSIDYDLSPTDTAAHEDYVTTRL
#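 Incubation: 45 min room-temperature Fluo4 loading, 110 s read / System: HEK293 cells stably co-expressing mouse TRPC4beta and mu-opioid receptor / Signal: Fluo4 fluorescence, kinetic / Control set: buffer (low) and maximal DAMGO (high) / Measure: integrated baseline-normalised fluorescence ratio, converted to per-well B score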
# TRPC4 PAM: allosterically enhances the mouse TRPC4 cation channel. Q9QUQ5. AID 2227. B-score at 10 µM. 310,000 tested, 0.42% active. HEK293 TRPC4beta/mu-opioid, DAMGO EC20, Fluo-4 Ca2+ flux; active compounds read high;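 active = B-score of calcium response area above 5 SD of library B-scores, with initial fluorescence ratio within 5 SD of library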
# TRPC6 inh: mouse TRPC6 channel inhibition. Q61143. HEK293-TRPC6, membrane potential dye, ACh-evoked depolarization; active compounds read low. B-score at 10 µM. 310,000 tested, 1.1% active;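 active = B-score under library mean minus 3 SD, initial fluorescence not abnormally high, positive integrated signal ratio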;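 note: B-score derived from integrated fluorescence ratio over the kinetic read; more negative B-score means stronger inhibition of depolarization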
# TRPC6 activator: activates the mouse TRPC6 cation channel; Q61143; HEK293-TRPC6 membrane potential dye fluorescence; active compounds read high; B-score at 10 µM; 310,000 tested, 0.13% active; AID 2550;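 active = B-score of the integrated fluorescence ratio above library mean plus 3 SD, and starting fluorescence ratio within library mean plus 5 SD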;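 note: higher score means more depolarization so channel activation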
# TRPC4 inh: blocks the mouse TRPC4 cation channel; Q9QUQ5; HEK293 TRPC4beta/mu-opioid, DAMGO-evoked Fluo4 calcium flux; active compounds read low; B-score at 10 µM; 300,000 tested, 0.39% active; AID 2247;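 active = B-score over 3 SD under the library average, no early fluorescence shift, positive overall ratio signal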
#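 Signal: kinetic Fluo4 fluorescence imaging of calcium influx. Material: stable TRPC4beta/mu-opioid receptor HEK293 cells. Probe or stimulus: DAMGO in two steps, submaximal then maximal.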
# TRPC4 spec 2: second check of whether TRPC6 inhibitors also affect mouse TRPC4; inhibition, % at 10 µM; HEK293 TRPC4/MOR, membrane potential dye fluorescence; channel activated by saturating DAMGO dose; 920 tested, 42% active; shares compounds with TRPC6 inh;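 active = compounds whose fluorescence signal differed from control wells by over 3 SD, either direction, in both duplicate plates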
# TRPC4 spec: tests whether TRPC6 inhibitors also affect mouse TRPC4. 920 tested, 61% active. activity change, negative = inhibition, % at 10 µM. AID 2777. HEK293 TRPC4/mu-opioid, membrane potential fluorescence. shares compounds with TRPC6 inh;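 active = rise or fall in signal beyond 3 SD of buffer-only wells in both replicate plates, either sign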;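 note: integrated kinetic ratio of fluorescence range over baseline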
# HEK293 MPD ctr 2-1: parental HEK293 nonspecific activity of TRPC6 inhibitors, second screen. shares compounds with TRPC6 inh. parental HEK293 membrane potential dye fluorescence; maximal acetylcholine challenge after compound addition. signal change vs control, % at 10 µM. 920 tested, 31% active. AID 2779;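 active = membrane potential signal moving either way by over 3 SD of the maximum-effect control, in both duplicate plates, meaning non-specific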
# HEK293 MPD ctr-1: parental HEK293 nonspecific activity of TRPC6 inhibitors; 920 tested, 60% active; shares compounds with TRPC6 inh; membrane potential signal change, % at 10 µM; parental HEK293 membrane potential dye fluorescence;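 active = membrane potential signal shifting up or down by more than 3 SD of buffer-only wells, on both duplicate plates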
# HEK293 MPD ctr-2: counter-screen for TRPC6 modulators: effect in parental HEK293 cells | shares compounds with TRPC6 inh | membrane potential dye fluorescence | membrane potential signal change, % at 10 µM | 2,400 tested, 51% active | AID 488924;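 active = membrane potential signal moves up or down beyond 5 SD from buffer-only wells, on both duplicate plates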
# HEK293 MPD ctr 2-2: parental HEK293 nonspecific activity of TRPC6 modulators, second screen | inhibition, % at 10 µM | membrane potential dye fluorescence; after compound, maximal acetylcholine stimulation | shares compounds with TRPC6 inh | 2,400 tested, 14% active;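 active = membrane potential signal drops by more than 5 SD from the mean control signal, in both duplicate plates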
# TRPC4/MOR mod: tests whether TRPC6 modulators also affect mouse TRPC4; shares compounds with TRPC6 inh; HEK293 TRPC4/mu-opioid, membrane potential fluorescence; percent change from control (negative = decrease, positive = increase), % at 10 µM; 2,400 tested, 69% active;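 active = membrane potential signal moved up or down beyond 5 SD of buffer control wells, in both duplicate plates, actives on both sides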
# TRPC4 ctr inh 2: mouse TRPC4 off-target activity of TRPC6 modulators, second screen; shares compounds with TRPC6 inh; HEK293 TRPC4/mu-opioid, membrane potential dye fluorescence; stimulated with maximal-effect DAMGO; inhibition, % at 10 µM; 2,400 tested, 55% active; AID 488928;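 active = drop in membrane potential signal beyond 5 SD of the control wells in both duplicate plates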;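 note: TRPC4 counter screen for TRPC6 hits run under conditions tuned for TRPC6 not TRPC4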
# TRPC6 block conf: mouse TRPC6 inhibitor confirmation; HEK293-TRPC6, membrane potential dye, ACh-evoked depolarization; inhibition, % at 10 µM; 3,300 tested, 43% active; AID 488960; shares compounds with TRPC6 inh;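 active = fluorescence ratio falls more than 5 SD below the full-stimulation control mean, in both duplicate runs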;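 note: integrated fluorescence ratio of peak minus minimum over baseline after agonist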
# TRPC6 act confirm: confirmation of mouse TRPC6 activators. shares compounds with TRPC6 inh. HEK293-TRPC6 membrane potential dye fluorescence, FDSS. activation, % at 10 µM. 2,800 tested, 11% active. AID 488961;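 active = ratio signal rise beyond 5 SD above unstimulated control wells' mean, seen in both duplicate runs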
# Hits are given with their value; i = inactive; nt = no result given; + = active, no number.
SMILES,TRPC4 agonist,TRPC4 PAM,TRPC6 inh,TRPC6 activator,TRPC4 inh,HEK293 MPD ctr-2,HEK293 MPD ctr 2-2,TRPC4/MOR mod,TRPC4 ctr inh 2,TRPC6 block conf,TRPC6 act confirm,others
Cc1ccccc1C(OCCN(C)C)c1ccccc1 (stereo not given),i,i,-5,i,i,193%,i,32%,i,58%,nt,
CC1CN(S(=O)(=O)c2ccc(C(=O)N(CCCN(C)C)c3nc4c(Cl)cccc4s3)cc2)CC(C)O1 (stereo not given),i,i,-7.5,i,i,i,i,-14%,68%,i,i,
COc1cccc(Nc2nc(NCCO)c3ccccc3n2)c1,i,i,-11,i,i,nt,nt,nt,nt,90%,i,TRPC4 spec 2=40%;TRPC4 spec=-22%;HEK293 MPD ctr 2-1=27%;HEK293 MPD ctr-1=-237%
CCCSc1nc(N)c2c3c(sc2n1)CN(C)CC3,i,i,-7.1,i,i,-112%,i,-26%,i,i,i,
O=c1oc2ccccc2c(O)c1/C=N/c1ncccn1,i,i,i,i,i,nt,nt,nt,nt,nt,nt,
O=C(CCl)Nc1ccccc1C(=O)Nc1ccc2c(c1)OCO2,i,i,i,i,i,nt,nt,nt,nt,nt,nt,
Cn1c(CNc2ccc(Cl)cc2)nnc1SCCN1CCCCC1,i,i,-5.14,i,i,i,i,17.5%,38.0%,i,i,
Cc1nc(NCCCn2ccnc2)c2ccccc2n1,i,i,-7.7,i,i,-237%,61%,-38%,38%,52%,i,
COCCCNc1nc2cc(OC)c(OC)cc2c2nc(-c3ccccc3)nn12,i,i,i,i,i,nt,nt,nt,nt,nt,nt,
O=C(CSCc1ccc(Br)cc1)N1CCCC1,i,i,i,i,i,nt,nt,nt,nt,nt,nt,
Cc1ccc(S(=O)(=O)NC(=O)c2cc(C)n(C3CC3)c2C)cc1,i,i,i,i,i,nt,nt,nt,nt,nt,nt,
CC(C)CNCC(=O)N1c2ccccc2Sc2ccccc21,i,i,-5.7,i,i,124%,i,16%,56%,i,nt,
O=C(O)c1ccc(-c2ccc(/C=N/Nc3ccc([N+](=O)[O-])cc3)o2)cc1,121,19,i,43,i,+,i,310%,i,i,484%,
O=C(Nc1ccccc1-c1ccccc1)C(c1ccccc1)c1ccccc1,i,i,i,i,i,nt,nt,nt,nt,nt,nt,
O=C(N/N=C/c1sc(N2CCOCC2)nc1-c1ccccc1)c1ccc(O)cc1,i,i,i,i,i,nt,nt,nt,nt,nt,nt,
O=c1cc(C(F)(F)F)[nH]c2ccc(OC(F)(F)F)cc12,i,i,-7.1,i,i,nt,nt,nt,nt,104%,nt,TRPC4 spec 2=i;TRPC4 spec=23%;HEK293 MPD ctr 2-1=22%;HEK293 MPD ctr-1=13%
COc1ccc(C(=O)NNC(=S)NC(=O)c2cccnc2)cc1,i,i,i,i,i,nt,nt,nt,nt,nt,nt,
CCOC(=O)N/N=C\c1ccc(OC/C=C/c2ccccc2)cc1,i,i,i,i,i,nt,nt,nt,nt,nt,nt,
Cc1ccc2nc(N(CCCN(C)C)C(=O)c3ccc(S(=O)(=O)N(C)C)cc3)sc2c1,i,i,i,i,i,nt,nt,nt,nt,nt,nt,
CCOC(=O)c1cn(CC2CC2)c2cc(F)c(F)cc2c1=O,i,i,-5.4,i,i,-276%,i,-48%,59%,53%,i,
O=[N+]([O-])c1ccc(Cl)c(-c2ccc(/C=N/n3cnnc3)o2)c1,i,i,-7.31,i,i,-154.5%,i,-30.0%,i,i,i,
CCN(CC)CCCOC(=O)C1(c2ccccc2)CCCC1,i,i,-9.1,i,i,nt,nt,nt,nt,60%,nt,TRPC4 spec 2=i;TRPC4 spec=12%;HEK293 MPD ctr 2-1=12%;HEK293 MPD ctr-1=12%
COC(CNc1nc(SC)nc2sc3c(c12)CCN(C)C3)OC,i,i,i,i,i,nt,nt,nt,nt,nt,nt,
Cc1ccc(-c2nnc(SCC(=O)N/N=C/c3ccc(C(=O)O)cc3)n2C2CCCCC2)cc1,i,i,i,i,i,nt,nt,nt,nt,nt,nt,
CCOc1cc(/C=C(/C#N)C(=O)Nc2ccc(O)cc2)cc(Br)c1O,43,i,-9.7,28,i,831%,194%,114%,29%,i,177%,
SMILES,TRPC4 agonist,TRPC4 PAM,TRPC6 inh,TRPC6 activator,TRPC4 inh,HEK293 MPD ctr-2,HEK293 MPD ctr 2-2,TRPC4/MOR mod,TRPC4 ctr inh 2,TRPC6 block conf,TRPC6 act confirm,others
CN(C)C(=O)COc1ccc(Oc2ccccc2)cc1,i,i,i,i,i,nt,nt,nt,nt,nt,nt,
CC(=O)N1c2ccc(S(=O)(=O)N3CCCC(C(=O)Nc4ccc(F)cc4)C3)cc2CC1C (stereo not given),i,i,-5.1,i,i,i,i,i,i,i,i,
CN(C)CCNc1cc(-c2ccncc2)nc2ccccc12,i,15,-11,i,i,-328%,90%,-81%,78%,75%,i,
O=C(CCS(=O)(=O)c1ccccc1)Nc1ccccc1F,i,i,i,i,i,nt,nt,nt,nt,nt,nt,
COc1ccc(Cl)c2sc(N(CCN(C)C)C(=O)c3ccc4c(c3)OCCO4)nc12,i,46,-9.6,i,i,-122%,90%,-40%,90%,72%,i,
COC(=O)c1ccc(-c2noc(CN3CCCCC3c3nccn3C)n2)cc1 (stereo not given),i,i,-5.09,i,i,163.5%,i,37.5%,36.5%,43.0%,nt,
Cc1cc(Cl)c(OCCCN(C)C)c(Br)c1,i,i,i,i,i,nt,nt,nt,nt,nt,nt,
Cc1cccnc1NC(=O)c1csnn1,i,i,i,i,i,nt,nt,nt,nt,nt,nt,
